Source: PubChem BioAssay AID624015 (Broad Institute, 2012)

Target: Scavenger receptor class B member 1 (Mus musculus) (UniProt Q61009)
Assay: inhibitors of HDL-directed cholesterol efflux via mutant SR-BI, dose response, mechanism study for SR-BI HDL uptake inhibitor project, cell-based, ldlA CHO C384S mutant, [3H]cholesterol, powder samples, set 2 (AID 624015)
Details: [3H]cholesterol efflux to HDL
Summary of the method: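 system = Cys384S SR-BI mutant ldlA CHO cells | medium = HEPES pH 7.4 buffered medium, FAF-BSA equilibrated | doses = 0.5% DMSO vehicle | times = 1 h compound pre-incubation, then 2 h HDL efflux, 37 °C | measured by = scintillation counting, medium and cell lysate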

Chain of Scavenger receptor class B member 1 (Mus musculus) (Q61009 whole entry, looked up): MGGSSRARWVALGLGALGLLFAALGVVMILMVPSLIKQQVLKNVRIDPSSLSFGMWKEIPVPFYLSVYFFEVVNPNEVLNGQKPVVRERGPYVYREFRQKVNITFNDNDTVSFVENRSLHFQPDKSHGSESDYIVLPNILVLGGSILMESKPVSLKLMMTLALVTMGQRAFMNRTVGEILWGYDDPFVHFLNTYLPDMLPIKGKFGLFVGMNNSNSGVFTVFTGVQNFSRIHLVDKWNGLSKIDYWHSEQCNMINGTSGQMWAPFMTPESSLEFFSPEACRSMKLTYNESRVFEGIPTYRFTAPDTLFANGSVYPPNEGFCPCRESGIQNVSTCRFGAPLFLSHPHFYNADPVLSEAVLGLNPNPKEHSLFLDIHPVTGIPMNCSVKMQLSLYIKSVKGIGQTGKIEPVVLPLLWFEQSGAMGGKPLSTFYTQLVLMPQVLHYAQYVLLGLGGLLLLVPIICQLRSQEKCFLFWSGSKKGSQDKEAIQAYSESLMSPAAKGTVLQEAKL

AC50: 250 nM
SMILES: CC(C)NC(=O)Nc1ccc2c(c1)C(=O)N([C@H](C)CO)C[C@@H](C)[C@H](CN(C)S(=O)(=O)c1ccc(Cl)cc1)O2
